Results reported in ChEMBL document CHEMBL3046181 (Molecules, 2013).
pIC50: −log10 of the molar value.

Tests used:
Trifolium alexandrinum [1] = assay: Herbicidal activity against Trifolium alexandrinum assessed as inhibition of seed germination after 5 days; details: 120 h
Physalis ixocarpa [2] = assay: Herbicidal activity against Physalis ixocarpa assessed as inhibition of seed germination after 5 days; details: 120 h
Spinacia oleracea [3] = assay: Inhibition of hill reaction in Spinacia oleracea (spinach) chloroplast; type: functional
Spinacia oleracea [4] = assay: Inhibition of light reaction of photosynthesis in Spinacia oleracea (spinach) chloroplast; type: functional
Triticum aestivum [5] = assay: Herbicidal activity against Triticum vulgare var. Salamanca (wheat) assessed as inhibition of seed respiration after 72 hr by Clark's electrode method; type: functional, organism-based
Outline: (§1)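 Seeds were imbibed in 10 mL water in Petri dishes with compound at 10–50 μM, as in the germination set-up. O2 uptake was measured after 5, 24, 48 and 72 h with an oxygen electrode, where O2-reduction current was converted to voltage. Consumption rate was calculated, with replicates as mean ± S.E. IC50 came from probit analysis.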

Lolium multiflorum [6] = assay: Herbicidal activity against Lolium multiflorum (Italian ryegrass) assessed as inhibition of seed respiration after 72 hr by Clark's electrode method; type: functional, organism-based; outline: as §1
Trifolium alexandrinum [7] = assay: Herbicidal activity against Trifolium alexandrinum assessed as inhibition of seed respiration after 72 hr by Clark's electrode method; type: functional, organism-based; outline: as §1
Physalis ixocarpa [8] = assay: Herbicidal activity against Physalis ixocarpa assessed as inhibition of seed respiration after 72 hr by Clark's electrode method; type: functional, organism-based; outline: as §1
Triticum aestivum [9] = assay: Herbicidal activity against Triticum vulgare var. Salamanca (wheat) assessed as inhibition of seed respiration at 10 to 50 uM by Clark's electrode method; type: functional, organism-based; details: TDE = time-dependent effect
Outline: (§2)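 Seeds imbibed in 10 mL water on filter paper in Petri dishes, with compound at 10–50 μM (dissolved in MeOH, final MeOH under 1%); controls received the same water and MeOH. O2 uptake was measured polarographically after 5, 24, 48 and 72 h of imbibition, and consumption rate was calculated. IC50 at 72 h was derived by probit/linear regression. Replicate experiments, means ± S.E.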

Lolium multiflorum [10] = assay: Herbicidal activity against Lolium multiflorum (Italian ryegrass) assessed as inhibition of seed respiration at 10 to 50 uM by Clark's electrode method; type: functional, organism-based; details: TDE = time-dependent effect; outline: as §2
Trifolium alexandrinum [11] = assay: Herbicidal activity against Trifolium alexandrinum assessed as inhibition of seed respiration at 10 to 50 uM by Clark's electrode method; type: functional, organism-based; details: TDE = time-dependent effect; outline: as §2
Physalis ixocarpa [12] = assay: Herbicidal activity against Physalis ixocarpa assessed as inhibition of seed respiration at 10 to 50 uM by Clark's electrode method; type: functional, organism-based; details: TDE = time-dependent effect; outline: as §2
Triticum aestivum [13] = assay: Herbicidal activity against Triticum vulgare var. Salamanca (wheat) assessed as inhibition of seed respiration after 5 to 72 hr by Clark's electrode method; type: functional, organism-based; outline: as §2
Lolium multiflorum [14] = assay: Herbicidal activity against Lolium multiflorum (Italian ryegrass) assessed as inhibition of seed respiration after 5 to 72 hr by Clark's electrode method; type: functional, organism-based; outline: as §2
Trifolium alexandrinum [15] = assay: Herbicidal activity against Trifolium alexandrinum assessed as inhibition of seed respiration after 5 to 72 hr by Clark's electrode method; type: functional, organism-based; outline: as §2
Physalis ixocarpa [16] = assay: Herbicidal activity against Physalis ixocarpa assessed as inhibition of seed respiration after 5 to 72 hr by Clark's electrode method; type: functional, organism-based; outline: as §2
Triticum aestivum [17] = assay: Herbicidal activity against Triticum vulgare var. Salamanca (wheat) assessed as inhibition of shoot elongation after 4 days; details: 96 h
Lolium multiflorum [18] = assay: Herbicidal activity against Lolium multiflorum (Italian ryegrass) assessed as inhibition of shoot elongation after 5 days; details: 120 h
Trifolium alexandrinum [19] = assay: Herbicidal activity against Trifolium alexandrinum assessed as inhibition of shoot elongation after 5 days; details: 120 h
Physalis ixocarpa [20] = assay: Herbicidal activity against Physalis ixocarpa assessed as inhibition of shoot elongation after 5 days; details: 120 h
Triticum aestivum [21] = assay: Herbicidal activity against Triticum vulgare var. Salamanca (wheat) assessed as inhibition of root elongation after 4 days; details: 96 h
Lolium multiflorum [22] = assay: Herbicidal activity against Lolium multiflorum (Italian ryegrass) assessed as inhibition of root elongation after 5 days; details: 120 h
Lolium multiflorum [23] = assay: Herbicidal activity against Lolium multiflorum (Italian ryegrass) assessed as inhibition of seed germination after 5 days; details: 120 h
Triticum aestivum [24] = assay: Post-emergent herbicidal activity against Triticum vulgare var. Salamanca (wheat) assessed as dry biomass at 60 uM after 14 days relative to control; type: functional
Outline: (§3)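 Plants were grown 18 days in a greenhouse, then sprayed with compound dissolved in MeOH with Tween 20 and maize oil. Controls were sprayed with distilled water containing the same MeOH, Tween 20 and maize oil. Dry biomass of all leaves was weighed 14 days after spraying, and differences from control were judged by Student's t-test (p < 0.05).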

Trifolium alexandrinum [25] = assay: Post-emergent herbicidal activity against Trifolium alexandrinum assessed as dry biomass at 60 uM after 14 days relative to control; type: functional; outline: as §3
Lolium multiflorum [26] = assay: Post-emergent herbicidal activity against Lolium multiflorum (Italian ryegrass) assessed as dry biomass at 40 uM after 14 days relative to control; type: functional; outline: as §3
Physalis ixocarpa [27] = assay: Post-emergent herbicidal activity against Physalis ixocarpa assessed as dry biomass at 60 uM after 14 days relative to control; type: functional; outline: as §3
Triticum aestivum [28] = assay: Post-emergent herbicidal activity against Triticum vulgare var. Salamanca (wheat) assessed as dry biomass at 40 uM after 14 days relative to control; type: functional; outline: as §3
Trifolium alexandrinum [29] = assay: Post-emergent herbicidal activity against Trifolium alexandrinum assessed as dry biomass at 40 uM after 14 days relative to control; type: functional; outline: as §3
Physalis ixocarpa [30] = assay: Post-emergent herbicidal activity against Physalis ixocarpa assessed as dry biomass at 40 uM after 14 days relative to control; type: functional; outline: as §3
Lolium multiflorum [31] = assay: Post-emergent herbicidal activity against Lolium multiflorum (Italian ryegrass) assessed as dry biomass at 20 uM after 14 days relative to control; type: functional; outline: as §3
Triticum aestivum [32] = assay: Post-emergent herbicidal activity against Triticum vulgare var. Salamanca (wheat) assessed as dry biomass at 20 uM after 14 days relative to control; type: functional; outline: as §3
Physalis ixocarpa [33] = assay: Post-emergent herbicidal activity against Physalis ixocarpa assessed as dry biomass at 20 uM after 14 days relative to control; type: functional; outline: as §3
Trifolium alexandrinum [34] = assay: Post-emergent herbicidal activity against Trifolium alexandrinum assessed as dry biomass at 20 uM after 14 days relative to control; type: functional; outline: as §3
Trifolium alexandrinum [35] = assay: Herbicidal activity against Trifolium alexandrinum assessed as inhibition of root elongation after 5 days; details: 120 h
Physalis ixocarpa [36] = assay: Herbicidal activity against Physalis ixocarpa assessed as inhibition of root elongation after 5 days; details: 120 h
Lolium multiflorum [37] = assay: Herbicidal activity against Lolium multiflorum (Italian ryegrass) assessed as inhibition of seed germination at 50 uM after 5 days; type: functional; details: 120 h
Outline: (§4)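 Seeds were placed on filter paper in Petri dishes (20 seeds for T. vulgare) and wetted with deionized water or test solution. Compound was given in MeOH at under 1%, and controls held matching MeOH. Three replicate experiments were run. Germination was scored as 1 mm root extrusion, and root and shoot length were measured on all germinated seeds. Student's t-test was used, and IC50 values came from probit analysis.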

Physalis ixocarpa [38] = assay: Herbicidal activity against Physalis ixocarpa assessed as inhibition of seed germination at 50 uM after 5 days; type: functional; details: 120 h; outline: as §4
Triticum aestivum [39] = assay: Herbicidal activity against Triticum vulgare var. Salamanca (wheat) assessed as inhibition of seed germination after 4 days; details: 96 h
Lolium multiflorum [40] = assay: Post-emergent herbicidal activity against Lolium multiflorum (Italian ryegrass) assessed as dry biomass at 60 uM after 14 days relative to control; type: functional; outline: as §3
[41] = Inhibition of mitochondrial complex 1 in Homo sapiens (human) T47D cells by Clark's electrode method; type: cell-based

SMILES: CCCCC[C@H]1CCCCCCCCCC(=O)O[C@H]2[C@H](O)[C@@H](CO)O[C@@H](O[C@H]3[C@H](O1)O[C@H](C)[C@H](O)[C@@H]3O)[C@@H]2O[C@@H]1O[C@@H](C)[C@H](OC(=O)[C@@H](C)CC)[C@@H](O[C@@H]2O[C@@H](C)[C@H](O)[C@@H](O)[C@H]2O)[C@H]1OC(=O)[C@@H](C)CC [TRICOLORIN A]
- pIC50 (Trifolium alexandrinum [1]): 4.80
- pIC50 (Physalis ixocarpa [2]): 4.86
- pIC50 (Spinacia oleracea [3]): 5.30
- UC50 (Spinacia oleracea [4]): 0.33 µM
- pIC50 (Triticum aestivum [5]): 4.59
- pIC50 (Lolium multiflorum [6]): 5.10
- pIC50 (Trifolium alexandrinum [7]): 4.65
- pIC50 (Physalis ixocarpa [8]): 4.93
- inhibition (Triticum aestivum [9]): tde
- inhibition (Lolium multiflorum [10]): tde
- inhibition (Trifolium alexandrinum [11]): tde
- inhibition (Physalis ixocarpa [12]): tde
- inhibition (Triticum aestivum [13]): Dose-dependent effect
- inhibition (Lolium multiflorum [14]): Dose-dependent effect
- inhibition (Trifolium alexandrinum [15]): Dose-dependent effect
- inhibition (Physalis ixocarpa [16]): Dose-dependent effect
- pIC50 (Triticum aestivum [17]): 5.07
- pIC50 (Lolium multiflorum [18]): 4.91
- pIC50 (Trifolium alexandrinum [19]): 4.90
- pIC50 (Physalis ixocarpa [20]): 4.90
- pIC50 (Triticum aestivum [21]): 4.62
- pIC50 (Lolium multiflorum [22]): 4.82
- pIC50 (Lolium multiflorum [23]): 4.79
- Activity (Triticum aestivum [24]): 67%
- Activity (Trifolium alexandrinum [25]): 63%
- Activity (Lolium multiflorum [26]): 53%
- Activity (Physalis ixocarpa [27]): 78%
- Activity (Triticum aestivum [28]): 78%
- Activity (Trifolium alexandrinum [29]): 83%
- Activity (Physalis ixocarpa [30]): 84%
- Activity (Lolium multiflorum [31]): 91%
- Activity (Triticum aestivum [32]): 82%
- Activity (Physalis ixocarpa [33]): 104%
- Activity (Trifolium alexandrinum [34]): 87%
- pIC50 (Trifolium alexandrinum [35]): 4.74
- pIC50 (Physalis ixocarpa [36]): 4.86
- inhibition at 50 µM (Lolium multiflorum [37]): 100%
- inhibition at 50 µM (Physalis ixocarpa [38]): 100%
- pIC50 (Triticum aestivum [39]): 4.59
- Activity (Lolium multiflorum [40]): 38%

SMILES: C[n+]1ccc(-c2cc[n+](C)cc2)cc1.[Cl-].[Cl-] [PARAQUAT DICHLORIDE]
- Activity (Triticum aestivum [24]): 67%
- Activity (Trifolium alexandrinum [25]): 57%
- Activity (Lolium multiflorum [26]): 54%
- Activity (Physalis ixocarpa [27]): 84%
- Activity (Triticum aestivum [28]): 67%
- Activity (Trifolium alexandrinum [29]): 59%
- Activity (Physalis ixocarpa [30]): 100%
- Activity (Lolium multiflorum [31]): 97%
- Activity (Triticum aestivum [32]): 83%
- Activity (Physalis ixocarpa [33]): 96%
- Activity (Trifolium alexandrinum [34]): 67%
- Activity (Lolium multiflorum [40]): 32%

SMILES: CC(C)(O)[C@H]1CC[C@](C)([C@@H](O)CC[C@](C)(O)[C@H]2CC[C@H]3O[C@@H]([C@]4(C)CC[C@@H](Br)C(C)(C)O4)CC[C@]3(C)O2)O1 [THYRSIFEROL]
- pIC50 [41]: 5.52
